The RNAGym collection of RNA variant scans (doi:10.1126/science.aae0568)
Fewer inactive variants are shown than the library holds.

B1: tRNA (parent)
chain: GUUCCGUUGGCGUAAUGGUAACGCGUCUCCCUCCUAAGGAGAAGACUGCGGGUUCGAGUCCCGUACGGAACG

Variants of: B1
Assay: yeast fitness relative to wild type (ratio to wild type); higher = fitter; tRNA-Arg(CCU), competitive growth, 37 C, YPD
Summary of the method: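 Start and end populations of a pooled competition were compared by 100-nucleotide paired-end sequencing of gene amplicons. The Saccharomyces cerevisiae strains carried tRNA-Arg(CCU) gene variants at the native genomic locus, synthesised with a 3% per-site mutation rate at 69 sites, and competed in YPD at 37°C for 24 hours in six parallel replicates. Darwinian fitness relative to wild type was based on the change in genotype frequencies. Genotypes required ≥ 100 starting reads, and estimates < 0.5 were set to 0.5.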

| Variant | yeast fitness |
| --- | --- |
| C4U C5U G18A G25A C33U G48A G52A A65C G68A | ≤ 0.5 |
| A14G G44A | 0.894 |
| C33G A37C A45C | ≤ 0.5 |
| U2C G6A | 0.998 |
| C4U U8C A42G | 0.69 |
| C27A A36U A37U | 0.638 |
| A21G C31A A42G | 0.561 |
| C11U U13C | 0.954 |
| C11U C31U C60A | ≤ 0.5 |
| G23C U47G C62G G68A | ≤ 0.5 |
| A20C A40U C61A G68A | 0.574 |
| U19A A65C C66G | ≤ 0.5 |
| C27U A36U G38C A43C C66U | ≤ 0.5 |
| C34A C49A C60G A65C | ≤ 0.5 |
| U13G C30A A65U A69C | ≤ 0.5 |
| C5U U28A G67A | 0.545 |
| U8A A43U | 0.763 |
| U32C A42U U64A A65G | ≤ 0.5 |
| G9A A21U U28C G44A C55G | ≤ 0.5 |
| C11U G44C C61U | 0.528 |
| U3C C4G U7C A21C G23C C55A U64A A65C | ≤ 0.5 |

| Variant | yeast fitness |
| --- | --- |
| U19A A43U C46G | 0.658 |
| A14U U26G A36G C60A | ≤ 0.5 |
| U3G A42C | 0.754 |
| U26C U32A C34U G38C | 0.525 |
| G9A A15G A20U U28C A69U | 0.542 |
| G12C C33G A37G A40C C49G | ≤ 0.5 |
| C27A C30U G44C | ≤ 0.5 |
| C22G A36G A37C C46A C49G U64G | ≤ 0.5 |
| U3A C33U U59C | ≤ 0.5 |
| A20C U28G U47C G68C | ≤ 0.5 |
| G17C G44C C66U | ≤ 0.5 |
| C4G U8C A21G | 0.605 |
| A21C C27U C61U G68A | ≤ 0.5 |
| G10C C34A C55U | ≤ 0.5 |
| U19C G56C A57G G68U | ≤ 0.5 |
| U8A A20U G56A G67A | ≤ 0.5 |
| G6A A20U C61U G67A G68U | ≤ 0.5 |
| C27U C33G C55G C61U | 0.539 |
| G17C A42U | 0.703 |
| U7A C31G G51A U64A C66U G68C | ≤ 0.5 |
| U32C A45U | 0.942 |

| Variant | yeast fitness |
| --- | --- |
| A15C U35G G56C | ≤ 0.5 |
| A21G U47C A65C | 0.63 |
| A42U U59A U64G | ≤ 0.5 |
| C29U A42C G67C | 0.505 |
| G10C U19A | 0.612 |
| G17A C49G U53C | ≤ 0.5 |
| C31G U32A | 0.766 |
| G18A A20U A36U A65U | ≤ 0.5 |
| U3C C11A U19G C24A A40C A45U | ≤ 0.5 |
| G10C A45U G48A C55A | ≤ 0.5 |
| C5A U28A A40U C61G | ≤ 0.5 |
| U26A G63A | 0.86 |
| C4U C55U A69U | 0.745 |
| C22A U47A C55A | ≤ 0.5 |
| G9A C31G G56C | 0.753 |
| G6C C11U C24A | ≤ 0.5 |
| C29U G44A | 0.818 |
| C11A C61A | 0.613 |
| G10A C11U A15G C30U U47C C61G A69C | ≤ 0.5 |
| G41A C55A U59A | 0.613 |
| U3A A20C U32A A65U | ≤ 0.5 |

| Variant | yeast fitness |
| --- | --- |
| G17C A57U | 0.52 |
| A36U U53G A69U | ≤ 0.5 |
| A14G C24G A40G U53A G68C | ≤ 0.5 |
| C4A U7C A36G G41A C49A G67U | ≤ 0.5 |
| A20G C49U | 0.922 |
| C33G G52C C61U | 0.566 |
| G25A A37U G56A C66U | ≤ 0.5 |
| C5G C34U C55G A70G | ≤ 0.5 |
| A20U G50A U59C G67C | ≤ 0.5 |
| U3C C5G A14U A43G G67C | ≤ 0.5 |
| C29A A42G A45U G50A C60A | ≤ 0.5 |
| U7G G10C C33U C60G G67A | ≤ 0.5 |
| A20C A21U C27G U35G | 0.521 |
| A37G A45G G48A | 0.557 |
| C11G C24A U28G G63A | 0.586 |
| U8C G25C C31U | 0.696 |
| A14C G17C U26A G41C G44U | ≤ 0.5 |
| A20C A57U | 0.81 |
| A20C A57C | 0.601 |
| U16C U19A | 1.16 |
